The source made the active and inactive calls. The rule behind the calls is not given here.

Assay [1] concerns Tobacco mosaic virus. Nature of the assay: Antiviral activity against TMV assessed as protection effect against viral infection at 500 mg/L. In kind it is functional, organism-based. The method in brief: (§1)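 TMV purified by Gooding's method. Protective, inactivating and curative effects tested on tobacco in vivo by Li's method at 500 mg/L. Ningnanmycin served as the reference control. Each experiment used three replicates and was run three times. Data were analysed by one-way ANOVA with LSD mean separation.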

Assay [2] has as its system Nicotiana tabacum. Nature of the assay: Increase in PR-1a gene expression in TMV-infected tobacco leaf assessed as gene expression ratio on day 5 by RT-PCR. Type of assay: functional. The method in brief: (§2)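 Real-time PCR used gene-specific primers, with β-actin as the reference, and included a 40–95 °C melt curve. Expression ratio was calculated by ΔΔCT against a calibrator over days 1–7 after TMV inoculation. Mean ± SD, n = 4, triplicate sets.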

Assay [3] has as its system Nicotiana tabacum. Nature of the assay: Increase in peroxidase enzyme level in TMV-infected tobacco at 500 ug/mL after 1 day by Polle's method. Type of assay: functional, organism-based. The method in brief: (§3)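 Nicotiana tabacum inoculated with TMV was treated at 500 μg/mL, and leaves were sampled at 1, 3, 5 and 7 days. Leaves were homogenized on ice in 5 mM 2-mercaptoethanol–boric acid buffer, pH 8.8, then centrifuged. The supernatant was assayed for PAL (He), POD (Polle) or SOD (Beauchamp). Water and TMV-only treatments were the controls. Means ± SD, n = 3, one-way ANOVA.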

Assay [4] deals with Nicotiana tabacum. The assay is described as follows: Increase in PR-5 gene expression in TMV-infected tobacco leaf assessed as gene expression ratio on day 5 by RT-PCR. Type of assay: functional. The method in brief:
as §2

The test system of assay [5] is Nicotiana tabacum. Nature of the assay: Increase in peroxidase enzyme level in TMV-infected tobacco at 500 ug/mL after 7 days by Polle's method. Type of assay: functional. The method in brief: as §3
Assay [6] has as its system Tobacco mosaic virus. The assay is described as follows: Antiviral activity against TMV assessed as viral disease curative effect at 500 mg/L. In kind it is functional. The method in brief: as §1
The test system of assay [7] is Nicotiana tabacum. Nature of the assay: Increase in superoxide dismutase level in TMV-infected tobacco at 500 ug/mL after 7 days by Beauchamp's method. Type of assay: functional. The method in brief:
as §3

In assay [8] the test system is Tobacco mosaic virus. The assay is described as follows: Antiviral activity against TMV assessed as viral inactivation effect at 500 mg/L. In kind it is functional. The method in brief: as §1
The subject of assay [9] is Nicotiana tabacum. The assay is described as follows: Increase in superoxide dismutase level in TMV-infected tobacco at 500 ug/mL after 1 day by Beauchamp's method. In kind it is functional, organism-based. In outline: as §3
In assay [10] the test system is Nicotiana tabacum. Nature of the assay: […] in phenylalanine ammonia lyase level in TMV-infected tobacco at 500 ug/mL up to 7 days by He's method. In kind it is functional, organism-based. The method in brief:
as §3

As for `CCCCCC(=O)O/N=C/C1C(C)=NN(c2ccc(Cl)cc2)C1Sc1ccc(F)cc1` (stereo not given), the Activity in assay [1] turned out to be 31%; in assay [5], 40 EU/mg; in assay [6], 62%; in [7], 40 EU/mg; in assay [8] it was 85.6%. Further, the Ratio in [2] came to 26.6. In addition, the result in assay [3], in assay [9] and in assay [10] was Active. Besides, in assay [4], the result was inactive.

In the case of `C/C=C/C=C/C(=O)O/N=C/C1C(C)=NN(c2ccc(Cl)cc2)C1Sc1ccc(C)cc1` (stereo not given), the Activity in assay [1] is reported as 50%; in assay [6], 38.9%; in assay [8], 68.9%.

`CCCCCC(=O)O/N=C/C1C(C)=NN(c2ccccc2)C1Sc1ccc(F)cc1` (stereo not given): the Activity in [1] is reported as 28.9%; in [6] it was 40.2%; in [8], 67.8%.

For `CC1=NN(c2ccc(Cl)cc2)C(Sc2ccc(F)cc2)C1/C=N/OC(=O)c1ccccc1` (stereo not given), the Activity in assay [1] turned out to be 35%; in assay [6] it was 47.7%; in assay [8] it was 63.8%.

`COc1ccc(SC2C(/C=N/OC(=O)c3ccccc3)C(C)=NN2c2ccc(Cl)cc2)cc1` (stereo not given): the Activity is recorded as 27.6% in assay [1], 35% in assay [6] and 56.8% in assay [8].

As for `CCCCCC(=O)O/N=C/C1C(C)=NN(c2ccc(C)cc2)C1Sc1ccc(F)cc1` (stereo not given), the Activity in assay [1] is 40.9%; in assay [6], 30%; in assay [8], 61.5%.

As for `CCCC(=O)O/N=C/C1C(C)=NN(c2ccccc2)C1Sc1ccc(F)cc1` (stereo not given), the Activity in assay [1] worked out at 25.9%; in assay [6], 34%; in [8] it was 79.9%.

For `C/C=C/C=C/C(=O)O/N=C/C1C(C)=NN(c2ccc(C)cc2)C1Sc1ccc(F)cc1` (stereo not given), the Activity in assay [1] is 26%; in assay [6], 46.4%; in assay [8] it was 80.2%.

As for `CNCC(=O)N[C@@H](CO)C(=O)N[C@H]1[C@H](O)[C@@H](O)[C@H](n2ccc(N)nc2=O)O[C@@H]1C(N)=O` [NINGNANMYCIN], the Ratio in assay [2] came out at 13.8; in assay [4], 17.9. In addition, the Activity was 56% in assay [6] and 97% in [8].

For `CC(=O)O/N=C/C1C(C)=NN(c2ccccc2)C1Sc1ccc(F)cc1` (stereo not given), the Activity was 36.7% in assay [1], 40.4% in assay [6] and 81.4% in assay [8].

In the case of `CC1=NN(c2ccc(C)cc2)C(Sc2ccc(F)cc2)C1/C=N/OC(=O)c1ccccc1` (stereo not given), the Activity in assay [1] stood at 48.4%; in [6] it was 50%; in assay [8], 69.2%.

Turning to `CC1=NN(c2ccccc2)C(Sc2ccc(F)cc2)C1/C=N/OC(=O)c1ccccc1` (stereo not given), the Activity stood at 28.8% in assay [1], 34.9% in assay [6] and 55% in [8].

On to `C/C=C/C=C/C(=O)O/N=C/C1C(C)=NN(c2ccc(Cl)cc2)C1Sc1ccc(F)cc1` (stereo not given), for which the values for the Activity in assay [1], in assay [6] and in assay [8] were 28.3%, 60% and 82.9%, respectively.

As to `CC1=NN(c2cccc(Cl)c2)C(Sc2ccc(F)cc2)C1/C=N/OC(=O)c1ccccc1` (stereo not given), the Activity is recorded as 41% in assay [1], 30.2% in assay [6] and 55% in [8].
